ChEMBL document CHEMBL2040760, “Synthesis and biological evaluation of novel (-)-Cercosporamide derivatives as potent selective PPARγ modulators” (Eur J Med Chem, 2012)
The source made the active and inactive calls. The calls are words filed in the database; no cut-off is given here.

Experiments:
[1] = biological target: T1, Peroxisome proliferator-activated receptor gamma (Homo sapiens, UniProt P37231); assay: Modulation of full-length human pSG5-fused PPARgamma expressed in MG-63 cells co-expressing pGV-P2-PPRE after 24 hrs by luciferase reporter gene based transactivation assay; assay type: cell-based
T1 sequence (P37231 whole entry): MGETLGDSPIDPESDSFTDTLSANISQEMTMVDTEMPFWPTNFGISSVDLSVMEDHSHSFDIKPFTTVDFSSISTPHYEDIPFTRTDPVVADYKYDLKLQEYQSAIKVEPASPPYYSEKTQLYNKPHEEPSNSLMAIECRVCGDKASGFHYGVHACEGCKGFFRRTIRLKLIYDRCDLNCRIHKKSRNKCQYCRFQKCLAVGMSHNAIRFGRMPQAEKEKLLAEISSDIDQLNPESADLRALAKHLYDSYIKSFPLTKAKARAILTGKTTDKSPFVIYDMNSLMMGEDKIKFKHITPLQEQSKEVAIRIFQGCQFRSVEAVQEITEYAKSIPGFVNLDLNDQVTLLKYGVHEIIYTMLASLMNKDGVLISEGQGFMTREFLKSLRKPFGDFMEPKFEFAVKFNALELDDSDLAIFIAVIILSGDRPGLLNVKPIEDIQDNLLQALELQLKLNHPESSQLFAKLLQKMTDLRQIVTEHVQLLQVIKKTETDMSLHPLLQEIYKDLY
Summary of the method: (§1)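 MG-63 cells transiently co-transfected (Lipofectamine, 4 h, serum- and antibiotic-free) with pSG5-hPPARγ and pGV-P2-PPRE luciferase reporter, replated at 40,000 cells/well. After 24 h and medium change, exposed to graded compound concentrations for 20 h. Luciferase luminescence read as the output.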

[2] = biological target: T2, Peroxisome proliferator-activated receptor gamma (Homo sapiens) (UniProt P37231); assay: Modulation of full-length human pSG5-fused PPARgamma expressed in MG-63 cells co-expressing pGV-P2-PPRE after 24 hrs by luciferase reporter gene based transactivation assay relative to 5-(4-{[6-(4-hydroxy-3,5-dimethylphenoxy)-1-methyl-1H-benzimidazol- 2-yl]methoxy}benzyl)-1,3-thiazolidine-2,4-dione; assay type: cell-based; summary of the method: as §1
T2 sequence (whole entry): T1 sequence (P37231 whole entry)

Rattus norvegicus [3] = assay: Toxicity in Wistar-Imamichi rat assessed as increase in body weight at 300 mg/kg, po qd for 14 days; assay type: organism-based; parameters: dose 300 mg/kg, route oral; settings: in vivo, 336 h
Summary of the method: (§2)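 Female Wistar–Imamichi rats (7 weeks old, acclimatized >1 week on FR2 chow), randomized by BW; n = 5/group. Oral gavage once daily in 0.5% methylcellulose, 100 mg/kg or 30–300 mg/kg, Days 0–13. BW recorded daily. On Day 14, heart weighed after Evans blue dosing and aortic blood draw under ether. Dunnett's or unpaired two-tailed t-test vs vehicle.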

Rattus norvegicus [4] = assay: Antidiabetic activity in po dosed Zucker diabetic fatty rat assessed as improvement in plasma lipids profiles administered qd for 12 days; assay type: functional, organism-based
Summary of the method: (§3)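 Female ZDF rats, 5 weeks old on arrival, acclimatised over 1 week on MR-DBT chow with 10% lard. Randomised on Day -1 by BW, PG, insulin and blood indices. Once-daily oral gavage in 0.5% methylcellulose at 0.01–100 mg/kg for 12 days, n = 5. BW recorded daily. Tail-vein plasma taken Day 12 for glucose, TG, FFA and insulin kits. Dunnett vs vehicle.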

Rattus norvegicus [5] = assay: Toxicity in po dosed Wistar-Imamichi rat assessed as increase heart weight administered qd for 14 days; assay type: organism-based; settings: in vivo, 336 h; summary of the method: as §2
Rattus norvegicus [6] = assay: Antidiabetic activity in Zucker diabetic fatty rat assessed as reduction of triglyceride level at 1 to 100 mg/kg, po qd for 12 days; assay type: functional, organism-based
Summary of the method: (§4)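 Female ZDF rats (5 weeks old on arrival, acclimatized >1 week on MR-DBT diet with 10% lard) randomized on Day -1 by BW, plasma glucose, insulin, Hct, Hb, RBC, MCV; n = 5/group. Oral gavage once daily in 0.5% methylcellulose, 0.01–100 mg/kg, Days 0–11. BW recorded daily; tail-vein plasma on Day 12 for glucose, TG, insulin, FFA; Dunnett's test vs vehicle.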

Rattus norvegicus [7] = assay: Antidiabetic activity in Zucker diabetic fatty rat assessed as reduction of free fatty acids level at >1 mg/kg, po qd for 12 days; assay type: functional, organism-based; summary of the method: as §3
Rattus norvegicus [8] = assay: Antidiabetic activity in Zucker diabetic fatty rat assessed as reduction of non-fasting plasma glucose level at >1 mg/kg, po qd for 12 days; assay type: functional; summary of the method: as §3
Rattus norvegicus [9] = assay: Toxicity in Zucker diabetic fatty rat assessed as increase in body weight at 0.1 mg/kg, po qd for 12 days; assay type: organism-based; parameters: dose 0.1 mg/kg, route oral; settings: in vivo, 288 h; summary of the method: as §4

## COc1cc(O)c2c(c1C(=O)NCc1c(C)ccc3c(F)cccc13)OC1=CC(O)=C(C(C)=O)C(=O)[C@]12C
[1]
  EC50: 16 nM
[2]
  Emax: 39%

## CN(CCOc1ccc(CC2SC(=O)NC2=O)cc1)c1ccccn1 (stereo not drawn) [ROSIGLITAZONE]
Rattus norvegicus [3]
  Activity: Non-toxic
Rattus norvegicus [4]
  Activity: Dose-dependent effect
Rattus norvegicus [5]
  Activity: Dose-dependent effect
Rattus norvegicus [6]
  Activity: Active
Rattus norvegicus [7]
  Activity: Active
Rattus norvegicus [8]
  Activity: <200 mg/dL
Rattus norvegicus [9]
  Activity: Toxic

## COc1cc(O)c2c(c1C(=O)NCc1c(C)ccc3ccccc13)OC1=CC(O)=C(C(C)=O)C(=O)[C@]12C
[1]
  EC50: 28 nM
[2]
  Emax: 47%

## CCc1ccc2ccccc2c1CNC(=O)c1c(OC)cc(O)c2c1OC1=CC(O)=C(C(C)=O)C(=O)[C@]12C
[1]
  EC50: 3.7 nM
[2]
  Emax: 39%

## COc1cc(O)c2c(c1C(=O)NCc1c(C)ccc3cc(Cl)ccc13)OC1=CC(O)=C(C(C)=O)C(=O)[C@]12C
[1]
  EC50: 56 nM
[2]
  Emax: 26%

## COc1cc(O)c2c(c1C(=O)NCc1c(C)cc(F)c3ccccc13)OC1=CC(O)=C(C(C)=O)C(=O)[C@]12C
[1]
  EC50: 4.8 nM
[2]
  Emax: 50%

## COc1cc(O)c2c(c1C(=O)NCc1c(C)ccc3c(Cl)cccc13)OC1=CC(O)=C(C(C)=O)C(=O)[C@]12C
[1]
  EC50: 170 nM
[2]
  Emax: 59%

## COc1cc(O)c2c(c1C(=O)NCc1c(C)ccc3ccc(Cl)cc13)OC1=CC(O)=C(C(C)=O)C(=O)[C@]12C
[1]
  EC50: 4.9 nM
[2]
  Emax: 44%

## COc1cc(O)c2c(c1C(=O)NCc1c(C)ccc3cc(F)ccc13)OC1=CC(O)=C(C(C)=O)C(=O)[C@]12C
[1]
  EC50: 27 nM
[2]
  Emax: 28%
